{"source": "ChEMBL document CHEMBL5360580", "about": "(Eur J Med Chem, 2023)", "key": {"[1]": {"tested_on": "SARS-CoV-2", "experiment": "Antiviral activity against SARS-CoV-2 infected in African green monkey Vero E6 cells assessed as inhibition of viral replication at 1 uM incubated for 24 hrs by IFA assay relative to control", "assay_type": "functional", "conditions": "Severe acute respiratory syndrome coronavirus 2, Vero C1008"}, "[2]": {"tested_on": "SARS-CoV-2", "experiment": "Antiviral activity against SARS-CoV-2 infected in African green monkey Vero E6 cells assessed as inhibition of viral replication at 5 uM incubated for 24 hrs by IFA assay relative to control", "assay_type": "functional", "conditions": "Severe acute respiratory syndrome coronavirus 2, Vero C1008"}, "[3]": {"tested_on": "SARS-CoV-2", "experiment": "Antiviral activity against SARS-CoV-2 infected in African green monkey Vero E6 cells assessed as inhibition of viral replication at 2.5 uM incubated for 24 hrs by IFA assay relative to control", "assay_type": "functional", "conditions": "Severe acute respiratory syndrome coronavirus 2, Vero C1008"}, "[4]": {"tested_on": "Vero C1008", "experiment": "Cytotoxicity against African green monkey Vero E6 cells assessed as reduction in cell viability measured after 48 hrs by CCK-8 assay", "assay_type": "toxicity, cell-based", "conditions": "chlorocebus sabaeus, vero c1008, 48 h"}, "[5]": {"experiment": "Half life in ICR mouse at 30 mg/kg, po measured upto 24 hrs by LC-MS/MS analysis", "assay_type": "ADME, organism-based", "conditions": "in vivo", "method_in_brief": "(§1)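 Male-unspecified ICR (CD-1) mice, N = 3 per group, were fasted 12 h. Compound in DMSO/0.5% HMPC (5/95, v/v) was given orally at 30 mg/kg or intravenously at 2.5 mg/kg. Femoral-vein blood was drawn at 0.25, 0.5, 1, 2, 4, 8 and 24 h, and serum analyte levels were measured by LC-MS/MS.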"}, "[6]": {"experiment": "Cmax in ICR mouse at 30 mg/kg, po measured upto 24 hrs by LC-MS/MS analysis", "assay_type": "ADME, organism-based", "set-up": "dose 30 mg/kg, time < 24 hrs, route po", "conditions": "in vivo", "method_in_brief": "as §1"}, "[7]": {"experiment": "AUClast in ICR mouse at 30 mg/kg, po measured upto 24 hrs by LC-MS/MS analysis", "assay_type": "ADME, organism-based", "set-up": "dose 30 mg/kg, time < 24 hrs, route po", "conditions": "in vivo", "method_in_brief": "as §1"}, "[8]": {"experiment": "Observed AUC (0 to infinity) in ICR mouse at 30 mg/kg, po measured upto 24 hrs by LC-MS/MS analysis", "assay_type": "ADME, organism-based", "set-up": "dose 30 mg/kg, time < 24 hrs, route po", "conditions": "in vivo", "method_in_brief": "as §1"}, "[9]": {"experiment": "Observed MRT (0 to infinity) in ICR mouse at 30 mg/kg, po measured upto 24 hrs by LC-MS/MS analysis", "assay_type": "ADME, organism-based", "conditions": "in vivo", "method_in_brief": "as §1"}, "[10]": {"experiment": "Aqueous solubility of compound at 0.5 mg/mL in presence of acetonitrile by HPLC analysis", "assay_type": "physicochemical", "conditions": "buffer", "method_in_brief": "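Compound was suspended in water, vortexed vigorously and filtered through a 0.22 μm membrane. The filtrate was diluted 2-fold with 80% acetonitrile and analysed by reversed-phase amide HPLC. Concentration was read against a standard curve prepared from a 0.5 mg/mL solution in 80% acetonitrile. Single determination.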"}, "[11]": {"tested_on": "Vero C1008", "experiment": "Downregulation of SKP2 level in African green monkey Vero E6 cells at 0.3 to 10 uM measured after 16 hrs by Western blotting analysis", "assay_type": "functional, cell-based", "conditions": "Chlorocebus sabaeus, dose 0.3-10 µM", "method_in_brief": "(§2)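 Vero-E6 cells in DMEM with 10% FBS were cultured overnight at 37 °C, 5% CO2, then treated with a concentration series for 16 h. Lysates were made in RIPA on ice and equalised for protein by BCA. Blots were probed for SKP2 or Beclin-1 plus β-actin and detected by ECL. The band-intensity ratio to β-actin was normalised to DMSO control.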"}, "[12]": {"tested_on": "Vero C1008", "experiment": "Downregulation of BECN1 level in African green monkey Vero E6 cells at 10 uM measured after 16 hrs by Western blotting analysis", "assay_type": "functional, cell-based", "conditions": "Chlorocebus sabaeus", "method_in_brief": "as §2"}, "[13]": {"tested_on": "Vero C1008", "experiment": "Downregulation of BECN1 level in African green monkey Vero E6 cells at 1 to 3 uM measured after 16 hrs by Western blotting analysis", "assay_type": "functional, cell-based", "conditions": "Chlorocebus sabaeus, dose 1-3 µM", "method_in_brief": "as §2"}, "[14]": {"tested_on": "SARS-CoV-2", "experiment": "Antiviral activity against SARS-CoV-2 infected in African green monkey Vero E6 cells assessed as inhibition of viral replication incubated for 24 hrs by IFA assay", "assay_type": "functional, organism-based", "conditions": "Severe acute respiratory syndrome coronavirus 2, Vero C1008, 24 h"}, "[15]": {"experiment": "Selectivity index, ratio of CC50 for cytotoxicity against African green monkey Vero E6 to EC50 for antiviral activity against SARS-CoV-2 infected in African green monkey Vero E6 cells", "assay_type": "toxicity, cell-based, Vero C1008", "conditions": "read-out: Ratio CC50/EC50"}, "[16]": {"experiment": "Prodrug conversion in ICR mouse plasma assessed as half life of compound 5-chloro-4-fluoro-2-hydroxy-N-(4-(trifluoromethoxy)phenyl)benzamide at 30 mg/kg, po and 2.5 mg/kg, iv measured upto 24 hrs by LC-MS/MS analysis", "assay_type": "ADME, organism-based", "conditions": "in vivo", "method_in_brief": "(§3)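 Prodrugs were given to fasted ICR (CD-1) mice (N = 3) in DMSO/0.5% HMPC (5/95), at 30 mg/kg po or 2.5 mg/kg iv. Serum from femoral-vein blood taken 0.25–24 h was analysed by LC-MS/MS for the released parent compound, with mole correction applied to the parameters.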"}, "[17]": {"experiment": "Prodrug conversion in ICR mouse plasma assessed as Cmax of compound 5-chloro-4-fluoro-2-hydroxy-N-(4-(trifluoromethoxy)phenyl)benzamide at 30 mg/kg, po and 2.5 mg/kg, iv measured upto 24 hrs by LC-MS/MS analysis", "assay_type": "ADME, organism-based", "set-up": "time < 24 hrs, dose 30 mg/kg, route po", "conditions": "in vivo", "method_in_brief": "as §3"}, "[18]": {"experiment": "Prodrug conversion in ICR mouse plasma assessed as AUClast of compound 5-chloro-4-fluoro-2-hydroxy-N-(4-(trifluoromethoxy)phenyl)benzamide at 30 mg/kg, po and 2.5 mg/kg, iv measured upto 24 hrs by LC-MS/MS analysis", "assay_type": "ADME, organism-based", "set-up": "dose 30 mg/kg, time < 24 hrs, route po", "conditions": "in vivo", "method_in_brief": "as §3"}, "[19]": {"experiment": "Prodrug conversion in ICR mouse plasma assessed as Observed AUC (0 to infinity) of compound 5-chloro-4-fluoro-2-hydroxy-N-(4-(trifluoromethoxy)phenyl)benzamide at 30 mg/kg, po and 2.5 mg/kg, iv measured upto 24 hrs by LC-MS/MS analysis", "assay_type": "ADME, organism-based", "set-up": "time < 24 hrs, dose 30 mg/kg, route po", "conditions": "in vivo", "method_in_brief": "as §3"}, "[20]": {"experiment": "Prodrug conversion in ICR mouse plasma assessed as Observed MRT (0 to infinity) of compound 5-chloro-4-fluoro-2-hydroxy-N-(4-(trifluoromethoxy)phenyl)benzamide at 30 mg/kg, po and 2.5 mg/kg, iv measured upto 24 hrs by LC-MS/MS analysis", "assay_type": "ADME, organism-based", "conditions": "in vivo", "method_in_brief": "as §3"}, "[21]": {"experiment": "Prodrug conversion in ICR mouse plasma assessed as oral bioavailability of compound 5-chloro-4-fluoro-2-hydroxy-N-(4-(trifluoromethoxy)phenyl)benzamide at 30 mg/kg measured upto 24 hrs by LC-MS/MS analysis", "assay_type": "ADME, organism-based", "conditions": "in vivo", "method_in_brief": "as §3"}}, "note": "Active and inactive are the calls of the source. The rule behind the calls is not given here."}
{"molecule": "O=C(NC(=O)c1cc(Cl)ccc1O)c1ccc(C(F)(F)F)cc1", "values": [{"measurement": "inhibition at 1 µM", "setting": "[1]", "value": "< 10", "unit": "%"}]}
{"molecule": "COc1ccc(Cl)cc1C(=O)Nc1ccc(C(F)(F)F)cc1", "values": [{"measurement": "inhibition at 1 µM", "setting": "[1]", "value": "< 10", "unit": "%"}]}
{"molecule": "CCC(CC)COC(=O)[C@H](C)N[P@](=O)(OC[C@H]1O[C@@](C#N)(c2ccc3c(N)ncnn23)[C@H](O)[C@@H]1O)Oc1ccccc1", "values": [{"measurement": "inhibition at 1 µM", "setting": "[1]", "value": "< 10", "unit": "%"}, {"measurement": "inhibition at 5 µM", "setting": "[2]", "value": 99, "unit": "%"}]}
{"molecule": "O=C(Nc1ccc(OC(F)(F)F)cc1)c1cc(Cl)ccc1O", "values": [{"measurement": "inhibition at 1 µM", "setting": "[1]", "value": 55, "unit": "%"}]}
{"molecule": "CC(=O)Nc1ccc(NC(=O)c2cc(Cl)ccc2O)c(Cl)c1", "values": [{"measurement": "inhibition at 1 µM", "setting": "[1]", "value": "< 10", "unit": "%"}]}
{"molecule": "Oc1ccc(Cl)cc1-c1nnc(-c2ccc(C(F)(F)F)cc2)[nH]1", "values": [{"measurement": "inhibition at 1 µM", "setting": "[1]", "value": "< 10", "unit": "%"}]}
{"molecule": "CC(=O)c1cc(Cl)cc(C(=O)Nc2ccc(C(F)(F)F)cc2)c1O", "values": [{"measurement": "inhibition at 1 µM", "setting": "[1]", "value": 50, "unit": "%"}]}
{"molecule": "O=C(Nc1ccc([N+](=O)[O-])cc1Cl)c1cc(Cl)ccc1O", "note": "[NICLOSAMIDE]", "values": [{"measurement": "inhibition at 2.5 µM", "setting": "[3]", "value": 39, "unit": "%"}, {"measurement": "CC50", "setting": "[4]", "value": 1960, "unit": "nM"}, {"measurement": "t1/2", "setting": "[5]", "value": 1.99, "unit": "h"}, {"measurement": "Cmax", "setting": "[6]", "value": 428, "unit": "ng/mL"}, {"measurement": "AUClast", "setting": "[7]", "value": 478, "unit": "ng·h/mL"}, {"measurement": "AUC", "setting": "[8]", "value": 522, "unit": "ng·h/mL"}, {"measurement": "MRT", "setting": "[9]", "value": 2.81, "unit": "h"}, {"measurement": "solubility", "setting": "[10]", "value": 0.16, "unit": "µg/mL"}, {"measurement": "Activity", "setting": "[11]", "value": "Active"}, {"measurement": "Activity", "setting": "[12]", "value": "Active"}, {"measurement": "Activity", "setting": "[13]", "value": "Active"}]}
{"molecule": "Nc1ccc(NC(=O)c2cc(Cl)ccc2O)c(Cl)c1", "values": [{"measurement": "inhibition at 1 µM", "setting": "[1]", "value": "< 10", "unit": "%"}]}
{"molecule": "O=C(NCc1ccc(C(F)(F)F)cc1)c1cc(Cl)ccc1O", "values": [{"measurement": "inhibition at 1 µM", "setting": "[1]", "value": 55, "unit": "%"}]}
{"molecule": "O=C(Nc1ccc(C(F)(F)F)cc1)c1cc(Cl)c(F)cc1O", "values": [{"measurement": "inhibition at 1 µM", "setting": "[1]", "value": 95, "unit": "%"}, {"measurement": "EC50", "setting": "[14]", "value": 1000, "unit": "nM"}, {"measurement": "CC50", "setting": "[4]", "value": 3730, "unit": "nM"}, {"measurement": "selectivity ratio", "setting": "[15]", "value": 3.73}, {"measurement": "t1/2", "setting": "[5]", "value": 3.1, "unit": "h"}, {"measurement": "Cmax", "setting": "[6]", "value": 452, "unit": "ng/mL"}, {"measurement": "AUClast", "setting": "[7]", "value": 1563, "unit": "ng·h/mL"}, {"measurement": "AUC", "setting": "[8]", "value": 1573, "unit": "ng·h/mL"}, {"measurement": "MRT", "setting": "[9]", "value": 5.45, "unit": "h"}]}
{"molecule": "O=C(Nc1ccc(C(F)(F)F)cc1)c1cc(Cl)ccc1O", "values": [{"measurement": "inhibition at 1 µM", "setting": "[1]", "value": 95, "unit": "%"}, {"measurement": "EC50", "setting": "[14]", "value": 1310, "unit": "nM"}]}
{"molecule": "O=C(Nc1ccc(C(F)(F)F)cc1)c1cc(Cl)cc(Cl)c1O", "values": [{"measurement": "inhibition at 1 µM", "setting": "[1]", "value": "< 10", "unit": "%"}]}
{"molecule": "CC(C)C(=O)Oc1cc(F)c(Cl)cc1C(=O)Nc1ccc(OC(F)(F)F)cc1", "values": [{"measurement": "t1/2", "setting": "[16]", "value": 3.03, "unit": "h"}, {"measurement": "Cmax", "setting": "[17]", "value": 5175, "unit": "ng/mL"}, {"measurement": "AUClast", "setting": "[18]", "value": 17393, "unit": "ng·h/mL"}, {"measurement": "AUC", "setting": "[19]", "value": 17551, "unit": "ng·h/mL"}, {"measurement": "MRT", "setting": "[20]", "value": 5.52, "unit": "h"}, {"measurement": "F", "setting": "[21]", "value": 39.75, "unit": "%"}, {"measurement": "solubility", "setting": "[10]", "value": 0.53, "unit": "µg/mL"}]}
